Key:
Assay type in all cases: functional
[1] = system: Cryptococcus neoformans; assay: Antifungal activity against Cryptococcus neoformans ATCC 32264 assessed as inhibition of fungal growth at 12.5 uM after 48 hrs by microplate analysis; details: ATCC 32264, 48 h
How it was run: (§1)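 Broth microdilution in RPMI-1640. Peptide DMSO stocks were diluted to final concentrations of 200–3.125, with DMSO ≤2%. Inoculum was 1–5×10³ CFU/mL from Sabouraud-chloramphenicol agar cultures (24 h, 35 °C). Plates were held in a moist, dark chamber at 35 °C: 24 h for C. albicans, 48 h for C. neoformans.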

[2] = system: Cryptococcus neoformans; assay: Antifungal activity against Cryptococcus neoformans ATCC 32264 assessed as inhibition of fungal growth at 6.25 uM after 48 hrs by microplate analysis; details: ATCC 32264, 48 h; how it was run: as §1
[3] = system: Cryptococcus neoformans; assay: Antifungal activity against Cryptococcus neoformans ATCC 32264 assessed as inhibition of fungal growth at 50 uM after 48 hrs by microplate analysis; details: ATCC 32264, 48 h; how it was run: as §1
[4] = system: Cryptococcus neoformans; assay: Antifungal activity against Cryptococcus neoformans ATCC 32264 assessed as inhibition of fungal growth at 100 uM after 48 hrs by microplate analysis; details: ATCC 32264, 48 h; how it was run: as §1
[5] = system: Candida albicans; assay: Antifungal activity against Candida albicans ATCC 10231 assessed as inhibition of fungal growth at 50 uM after 24 hrs by microplate analysis; details: ATCC 10231, 24 h; how it was run: as §1
[6] = system: Candida albicans; assay: Antifungal activity against Candida albicans ATCC 10231 assessed as inhibition of fungal growth at 25 uM after 24 hrs by microplate analysis; details: ATCC 10231, 24 h; how it was run: as §1
[7] = system: Cryptococcus neoformans; assay: Antifungal activity against Cryptococcus neoformans ATCC 32264 assessed as inhibition of fungal growth at 200 uM after 48 hrs by microplate analysis; details: ATCC 32264, 48 h; how it was run: as §1
[8] = system: Candida albicans; assay: Antifungal activity against Candida albicans ATCC 10231 assessed as inhibition of fungal growth at 200 uM after 24 hrs by microplate analysis; details: ATCC 10231, 24 h; how it was run: as §1
[9] = system: Candida albicans; assay: Antifungal activity against Candida albicans ATCC 10231 assessed as inhibition of fungal growth at 6.25 uM after 24 hrs by microplate analysis; details: ATCC 10231, 24 h; how it was run: as §1
[10] = system: Candida albicans; assay: Antifungal activity against Candida albicans ATCC 10231 assessed as inhibition of fungal growth at 12.5 uM after 24 hrs by microplate analysis; details: ATCC 10231, 24 h; how it was run: as §1
[11] = system: Candida albicans; assay: Antifungal activity against Candida albicans ATCC 10231 assessed as inhibition of fungal growth at 100 uM after 24 hrs by microplate analysis; details: ATCC 10231, 24 h; how it was run: as §1
[12] = system: Cryptococcus neoformans; assay: Antifungal activity against Cryptococcus neoformans ATCC 32264 assessed as inhibition of fungal growth at 25 uM after 48 hrs by microplate analysis; details: ATCC 32264, 48 h; how it was run: as §1

Molecule | inhibition at 12.5 µM [1] | inhibition at 6.25 µM [2] | inhibition at 50 µM [3] | inhibition at 100 µM [4] | inhibition at 50 µM [5] | inhibition at 25 µM [6] | inhibition at 200 µM [7] | inhibition at 200 µM [8] | inhibition at 6.25 µM [9] | inhibition at 12.5 µM [10] | inhibition at 100 µM [11] | inhibition at 25 µM [12]
N=C(N)NCCC[C@H](NC(=O)CNC(=O)[C@@H](N)Cc1ccc(O)cc1)C(=O)N[C@@H](CCCCN)C(=O)N[C@@H](CCCCN)C(=O)N[C@@H](CCCNC(=N)N)C(=O)N[C@@H](CCCNC(=N)N)C(=O)N[C@@H](CCC(N)=O)C(=O)N[C@@H](CCCNC(=N)N)C(=O)N[C@@H](CCCNC(=N)N)C(=O)N[C@@H](CCCNC(=N)N)C(=O)N[C@@H](CS)C(N)=O | 0% | 0% | 61.3% | 100% | 6.75% | 6.71% | 100% | 99.1% | 4.97% | 6.12% | 99.1% | 1.75%
C[C@@H]1[C@H](O)[C@@H](C)/C=C/C=C/C=C/C=C/C=C/C=C/C=C/[C@H](O[C@@H]2O[C@H](C)[C@@H](O)[C@H](N)[C@@H]2O)C[C@@H]2O[C@](O)(C[C@@H](O)C[C@@H](O)[C@H](O)CC[C@@H](O)C[C@@H](O)CC(=O)O[C@H]1C)C[C@H](O)[C@H]2C(=O)O [AMPHOTERICIN B] | 100% | 100% | 100% | 100% | 100% | 100% | 100% | 100% | 100% | 100% | 100% | 100%
H-RQIRIWFQNRRMRWRR-NH2 | 77.5% | 43.3% | 100% | 100% | 98.9% | 6.16% | 100% | 100% | 3.71% | 4.38% | 100% | 81.7%
CC[C@H](C)[C@H](NC(=O)[C@H](CCCCN)NC(=O)[C@@H](NC(=O)[C@H](CCC(N)=O)NC(=O)[C@H](CCCNC(=N)N)NC(=O)[C@H](Cc1c[nH]c2ccccc12)NC(=O)[C@H](CCCNC(=N)N)NC(=O)[C@H](Cc1ccccc1)NC(=O)[C@@H](N)Cc1cnc[nH]1)[C@@H](C)CC)C(=O)N[C@@H](Cc1c[nH]c2ccccc12)C(=O)N[C@@H](Cc1ccccc1)C(=O)N[C@@H](CCC(N)=O)C(=O)N[C@@H](CC(N)=O)C(=O)N[C@@H](CCCNC(=N)N)C(=O)N[C@@H](CCCNC(=N)N)C(=O)N[C@@H](CC[S+](C)[O-])C(=O)N[C@@H](CCCCN)C(=O)N[C@@H](Cc1c[nH]c2ccccc12)C(=O)N[C@@H](CCCCN)C(=O)N[C@@H](CCCCN)C(N)=O (some centres undefined) | 99.3% | 95.1% | 100% | 100% | 93.7% | 5.96% | 100% | 100% | 2.9% | 3.95% | 100% | 100%
H-KQIKIWFQNKKMKWKK-NH2 [KQIKIWFQNKKMKWKK-NH2] | 72% | 64.5% | 100% | 100% | 100% | 8.41% | 100% | 100% | 3.24% | 5.97% | 100% | 98.5%
H-RWWKWWWWWRRWKWKK-NH2 | 31.5% | 22.6% | 77.5% | 90% | 95.8% | 30.9% | 100% | 100% | 8.72% | 14.8% | 99.1% | 44.2%
CC(=O)N1CCN(c2ccc(OCC3COC(Cn4ccnc4)(c4ccc(Cl)cc4Cl)O3)cc2)CC1 (centres undefined) [KETOCONAZOLE] | 100% | 100% | 100% | 100% | 100% | 100% | 100% | 100% | 100% | 100% | 100% | 100%

Source: ChEMBL document CHEMBL1649370, “Penetratin analogues acting as antifungal agents” (2011)
